Compounds with a hit are over-represented: about 6.8% of the library has one in this group of screens.
HSF1 inhib: HSF1 inhibition | NIH3T3-HGL HSE-luciferase, MG132-induced, luminescence 8 h; active compounds read low | activity change, negative = inhibition, % at 7.5 µM (by protocol) | AID 2098 | hit rate 0.77% among 300,000;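 active means more than half of replicate wells show activity change below -50%, luminescence cut by over half; inconclusive means some wells, but at most half, below -50%; inactive means no replicate well below -50%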;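 further: luciferase reports HSF-1 transcriptional activity via heat shock element; 0% = median of DMSO wells and -100% = zero luminescence signal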
PHOSPHO1 inh: inhibitors of human PHOSPHO1 phosphatase; Q8TCT1; recombinant PHOSPHO1, absorbance phosphatase assay; inhibition, % at 13.3 µM; hit rate 1.1% among 290,000; AID 1565; in the data active means inhibition above about 60%
Target sequence (Q8TCT1 whole entry, looked up): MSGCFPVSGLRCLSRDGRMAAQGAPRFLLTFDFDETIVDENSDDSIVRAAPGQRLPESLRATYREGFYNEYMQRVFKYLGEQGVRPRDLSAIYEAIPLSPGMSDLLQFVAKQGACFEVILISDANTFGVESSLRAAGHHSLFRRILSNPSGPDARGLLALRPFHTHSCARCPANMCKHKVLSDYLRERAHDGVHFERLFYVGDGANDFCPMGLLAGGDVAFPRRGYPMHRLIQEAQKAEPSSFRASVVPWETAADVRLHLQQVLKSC
HCV core dimer: HCV core protein dimerization inhibition | TR-FRET GST/Flag-core106 dimerization, 1536-well | inhibition, % at 5 µM | hit rate 0.33% among 300,000;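 active means inhibition above the mean of all tested compounds plus 3 SD, set per screening campaign, cut at about 45% in these data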
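assay system = GST-tagged and Flag-tagged HCV core protein residues 1-106 | controls = unlabelled core106 and no-GST-core106 wells | incubation = compound-protein-antibody incubation 4 h at 22.5 °C | probe or stimulus = Eu donor and XL665 acceptor anti-tag antibodies | read-out = % inhibition based on acceptor/donor emission ratio | signal = TR-FRET 671 and 617 nm emission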
AI-2 QS modul: Vibrio harveyi AI-2 quorum sensing modulation; activity change, % at 7.5 µM; Vibrio harveyi JMH597 AI-2 luminescence/OD600 ratio, 9 h; active compounds read low; strain lacks LuxN and CqsS sensors; 0 = neutral-control median; hit rate 0.4% among 300,000; AID 2094; in the data active means activity change below about -75%, passing the limit was not always enough; inconclusive means no clear call, values can overlap the other calls;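 further: luminescence divided by OD600 gain over 9 h not by final OD600 alone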
HSF1 activator: increases HSF-1 driven luciferase reporter signal; activation, % at 9 µM; AID 504408; NIH3T3-HGL HSF-1 luciferase reporter, MG132, 8 h; 100% = twice DMSO control signal; hit rate 1.7% among 300,000;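 active means mean replicate activation of at least 50% with a set share of replicates each reaching 50%; inconclusive means only one of those two conditions met; inactive means mean below 50% and too few replicates reaching it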;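 further: 0% = median of the neutral control wells and 100% = twice that signal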
ALR inh: human ALR oxidase inhibition via reduced H2O2 | hit rate 3.8% among 290,000 | inhibition, % (no concentration beside the values) | AID 485317 | purified ALR, DTT oxidation, H2O2 HRP-luminol luminescence | P55789;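 active means mean replicate inhibition above about 79%, with every replicate also reaching it, limit read from the data; inconclusive means only one of the two criteria met; inactive means mean below limit and not every replicate reaching it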
* marks the source's active call; other numbers are inactive results; ? = inconclusive; . = no result given.

SMILES	HSF1 inhib	PHOSPHO1 inh	HCV core dimer	AI-2 QS modul	HSF1 activator	ALR inh
COC(=O)c1ccccc1NC(=O)C(=O)NCc1ccncc1	-3	66*	7	13	7	5
Cc1cc(C)cc(NC(=O)CSc2nc3c(c(=O)n2C)SC(C)C3)c1 (configuration not stated)	8	6	7	3	20	97*
Cc1cc(Br)ccc1NC(=O)c1ccco1	16	14	7	1	5	.
Cc1[nH]c(-c2ccccn2)nc(=S)c1Cl	7	-104	-6	-88*	20	50
CS(=O)(=O)N(CC(=O)NCC1CCCO1)c1cc(Cl)ccc1Cl (configuration not stated)	18	-11	-1	4	54*	1
Cc1ccc(S(=O)(=O)NCC(=O)OCC(=O)N(CCC#N)c2ccccc2)cc1	.	.	.	.	.	-2
CCC(C)c1ccccc1OCCn1ccnc1 (configuration not stated)	-1	-9	-8	22	-8	-26
O=C(CNC(=O)c1ccccc1Br)N/N=C/c1ccco1	-5	40	-1	19	-9	-3
COc1ccc(C2=NN(C(=O)COC(=O)c3ccc(NC(=O)CC#N)cc3)C(c3ccco3)C2)cc1 (configuration not stated)	.	.	.	.	.	-6
Cc1nn(C)cc1C(=O)NNC(=S)Nc1ccccc1	12	-38	-2	23	2	88*
CCN(CC)c1ccc(C2C(C(=O)OCCOC)=C(C)NC3=C2C(=O)CCC3)cc1 (configuration not stated)	7	6	1	10	5	99*
COCCNC(=S)NCc1ccc2[nH]c3c(c2c1)CCCC3	3	-27	-17	19	11	94*
COc1ccc(NC(=O)/C(C#N)=C\c2ccc(OCc3ccc(C(=O)O)cc3)c(OC)c2)cc1	10	70*	30	15	31	11
O=C(COC(=O)c1ccccc1-n1cnnn1)c1ccc(F)cc1	-53*	.	0	.	-57	1
CCOc1ccc(N2CC(C(=O)Nc3ccc4c(c3)OCCO4)CC2=O)cc1 (configuration not stated)	-65*	36	0	58	-67	.
COc1ccccc1C(=O)NC(=O)COC(=O)c1cccc(OC(F)F)c1	5	.	0	20	-18	4
O=C1CC(C(=O)O)(c2ccccc2)c2cccc(F)c21 (configuration not stated)	-5	30	-1	21	3	-5
C=CCCCCCCCCc1nc(=S)[nH][nH]1	5	60*	3	-7	-10	34
CC(C)(C)c1cc(C(c2cccnc2)N2CCN(CCO)CC2)cc(C(C)(C)C)c1O (configuration not stated)	63	23	-9	128	76*	37
O=C(/C=C/c1ccc(F)cc1)Nc1ccc2[nH]c(=O)[nH]c2c1	13	20	-2	10	25	0
CCOc1cc(C(c2c(C)[nH][nH]c2=O)c2c(C)[nH][nH]c2=O)ccc1O	-7	-2	1	13	-29	95*
CCC1(c2ccccc2)NC(=O)N(CC(=O)NNC(=O)c2ccoc2C)C1=O (configuration not stated)	-11	.	-5	3	-22	5
CC(C)(C)NC(=S)NNC(=O)c1ccc2ncccc2c1	9	-65	0	.	25	69
CC(C)Nc1c([N+](=O)[O-])c(=O)oc2ccccc12	-3	46	-4	1	-5	5
Nc1nn(-c2cccc(F)n2)cc1-c1ccccc1	39	4	.	5	62*	.
Nc1cc[n+](CC(=O)Nc2ccccc2)cc1	26	40	3	8	56*	0
CC(=O)n1cc([C@H]2C=C(C(=O)N3CCN(Cc4ccc5c(c4)OCO5)CC3)O[C@@H](OCCCCO)C2)c2ccccc21	4	28	4	19	-7	-5
CN(c1ccccc1)S(=O)(=O)c1ccc(Cl)c(C(=O)NCc2ccccc2CN2CCCC2)c1	.	.	.	.	.	-5
COC(=O)C1=C(C)NC(=O)NC1c1ccc(OC(=O)c2ccco2)cc1 (configuration not stated)	-4	50	1	32	33	2
